Reference: ChEMBL document CHEMBL1137675, “Convenient one-pot synthesis of novel 2-substituted benzimidazoles, tetrahydrobenzimidazoles and imidazoles and evaluation of their in vitro antibacterial and antifungal activities” (2009)
≈ marks a conversion by molar mass, not a printed value.

Key:
Escherichia coli = experiment: Antibacterial activity against Escherichia coli K-12 at 37 degC after 24 hrs by filter paper disk method; format: functional; conditions: for MIC: Escherichia coli, K-12, 24 h
Method in brief: (§1)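 Compounds were taken from a 1 mg/ml DMSO stock and serially diluted two-fold over a 300 to 18.75 range, then loaded onto sterile 8 mm paper discs. Bacteria were grown overnight in nutrient broth at 37 °C, pelleted, and resuspended in sterile NSS to 10⁵ cfu/ml. About 0.1 ml was spread on NA plates. Plates were incubated 24 h at 37 °C with a solvent control disc, and inhibition zone diameter was read in mm.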

Bacillus subtilis = experiment: Antibacterial activity against Bacillus subtilis ATCC 6051 at 37 degC after 24 hrs by filter paper disk method; format: functional; conditions: for MIC: Bacillus subtilis, ATCC 6051, 24 h; method in brief: as §1
Penicillium sp. = experiment: Antifungal activity against Penicillium sp. at 28 degC after 72 hrs; format: functional; conditions: for MIC: Penicillium sp., 72 h
Method in brief: (§2)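 Filamentous fungi were kept on SDA at 28 °C. Spores from 7-day cultures were suspended in sterile normal saline to about 10⁵ cfu/ml, and about 0.1 ml was spread on SDA plates. Compounds were serially diluted two-fold in DMSO and impregnated on 8 mm discs, with a solvent control disc on each plate. Plates were held at 28 °C for 72 h or more, and inhibition zone diameter was read in mm.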

Aspergillus niger = experiment: Antifungal activity against Aspergillus niger at 28 degC after 72 hrs; format: functional; conditions: for MIC: Aspergillus niger, 72 h; method in brief: as §2
Candida albicans = experiment: Antifungal activity against Candida albicans IOA-109 at 37 degC after 18 to 48 hrs; format: functional; conditions: for MIC: Candida albicans, IOA-109
Staphylococcus aureus = experiment: Antibacterial activity against Staphylococcus aureus MSSA 22 at 37 degC after 24 hrs by filter paper disk method; format: functional; conditions: for MIC: Staphylococcus aureus, MSSA 22, 24 h; method in brief: as §1
Salmonella typhimurium = experiment: Antibacterial activity against Salmonella Typhimurium MTCC 98 at 37 degC after 24 hrs by filter paper disk method; format: functional, Salmonella enterica subsp. enterica serovar Typhimurium; conditions: for MIC: Salmonella enterica, MTCC 98, 24 h; method in brief: as §1
Helminthosporium = experiment: Antifungal activity against Helminthosporium oryzae 2537 ICAR at 28 degC after 72 hrs; format: functional; conditions: for MIC: Helminthosporium, 72 h; method in brief: as §2
Trichoderma viride = experiment: Antifungal activity against Trichoderma viride at 28 degC after 72 hrs; format: functional; conditions: for MIC: Trichoderma viride, 72 h; method in brief: as §2

SMILES	MIC (Escherichia coli)	MIC (Bacillus subtilis)	MIC (Penicillium sp.)	MIC (Aspergillus niger)	MIC (Candida albicans)	MIC (Staphylococcus aureus)	MIC (Salmonella typhimurium)	MIC (Helminthosporium)	MIC (Trichoderma viride)	diameter of the inhibition zone (DIZ) (Escherichia coli)	diameter of the inhibition zone (DIZ) (Bacillus subtilis)	diameter of the inhibition zone (DIZ) (Penicillium sp.)	diameter of the inhibition zone (DIZ) (Aspergillus niger)	diameter of the inhibition zone (DIZ) (Candida albicans)	diameter of the inhibition zone (DIZ) (Staphylococcus aureus)	diameter of the inhibition zone (DIZ) (Salmonella typhimurium)	diameter of the inhibition zone (DIZ) (Helminthosporium)	diameter of the inhibition zone (DIZ) (Trichoderma viride)
CCCCCCCC/C=C/CCCCCCCc1ncc[nH]1	150 µg/mL (≈ 493 µM)	37.5 µg/mL (≈ 123 µM)	150 µg/mL (≈ 493 µM)	150 µg/mL (≈ 493 µM)	75 µg/mL (≈ 246 µM)	150 µg/mL (≈ 493 µM)	75 µg/mL (≈ 246 µM)	150 µg/mL (≈ 493 µM)	75 µg/mL (≈ 246 µM)	11 mm	19 mm	17 mm	12 mm	18 mm	15 mm	11 mm	12 mm	4 mm
CCCCCCCC/C=C\CCCCCCCc1nc2ccccc2[nH]1	150 µg/mL (≈ 423 µM)	75 µg/mL (≈ 212 µM)	75 µg/mL (≈ 212 µM)	150 µg/mL (≈ 423 µM)	75 µg/mL (≈ 212 µM)	150 µg/mL (≈ 423 µM)	75 µg/mL (≈ 212 µM)	150 µg/mL (≈ 423 µM)	75 µg/mL (≈ 212 µM)	16 mm	21 mm	18 mm	16 mm	19 mm	18 mm	14 mm	12 mm	6 mm
CCCCC/C=C\CC[C@H](O)CCCCCCCc1ncc[nH]1	150 µg/mL (≈ 468 µM)	37.5 µg/mL (≈ 117 µM)	150 µg/mL (≈ 468 µM)	150 µg/mL (≈ 468 µM)	75 µg/mL (≈ 234 µM)	150 µg/mL (≈ 468 µM)	75 µg/mL (≈ 234 µM)	150 µg/mL (≈ 468 µM)	75 µg/mL (≈ 234 µM)	12 mm	19 mm	19 mm	14 mm	18 mm	15 mm	12 mm	12 mm	6 mm
CCCCCC[C@@H](O)C/C=C\CCCCCCCc1nc2c([nH]1)CCCC2	150 µg/mL (≈ 400 µM)	75 µg/mL (≈ 200 µM)	75 µg/mL (≈ 200 µM)	37.5 µg/mL (≈ 100 µM)	75 µg/mL (≈ 200 µM)	75 µg/mL (≈ 200 µM)	75 µg/mL (≈ 200 µM)	150 µg/mL (≈ 400 µM)	37.5 µg/mL (≈ 100 µM)	15 mm	19 mm	16 mm	12 mm	17 mm	17 mm	12 mm	11 mm	7 mm
CCCCCCCC/C=C/CCCCCCCc1nc2c([nH]1)CCCC2	150 µg/mL (≈ 418 µM)	75 µg/mL (≈ 209 µM)	75 µg/mL (≈ 209 µM)	37.5 µg/mL (≈ 105 µM)	75 µg/mL (≈ 209 µM)	75 µg/mL (≈ 209 µM)	75 µg/mL (≈ 209 µM)	150 µg/mL (≈ 418 µM)	37.5 µg/mL (≈ 105 µM)	17 mm	19 mm	17 mm	13 mm	18 mm	16 mm	10 mm	12 mm	6 mm
CCCCCC[C@@H](O)C/C=C\CCCCCCCc1ncc[nH]1	150 µg/mL (≈ 468 µM)	37.5 µg/mL (≈ 117 µM)	150 µg/mL (≈ 468 µM)	150 µg/mL (≈ 468 µM)	75 µg/mL (≈ 234 µM)	150 µg/mL (≈ 468 µM)	75 µg/mL (≈ 234 µM)	150 µg/mL (≈ 468 µM)	75 µg/mL (≈ 234 µM)	12 mm	18 mm	18 mm	13 mm	18 mm	15 mm	12 mm	13 mm	6 mm
CCCCCC[C@@H](O)C/C=C\CCCCCCCc1nc2ccccc2[nH]1	150 µg/mL (≈ 405 µM)	75 µg/mL (≈ 202 µM)	75 µg/mL (≈ 202 µM)	150 µg/mL (≈ 405 µM)	75 µg/mL (≈ 202 µM)	150 µg/mL (≈ 405 µM)	75 µg/mL (≈ 202 µM)	150 µg/mL (≈ 405 µM)	75 µg/mL (≈ 202 µM)	17 mm	21 mm	19 mm	16 mm	19 mm	19 mm	12 mm	13 mm	8 mm

Now those with a lower MIC (Escherichia coli), led by results:

MIC (Escherichia coli)	MIC (Bacillus subtilis)	MIC (Penicillium sp.)	MIC (Aspergillus niger)	MIC (Candida albicans)	MIC (Staphylococcus aureus)	MIC (Salmonella typhimurium)	MIC (Helminthosporium)	MIC (Trichoderma viride)	SMILES	diameter of the inhibition zone (DIZ) (Escherichia coli)	diameter of the inhibition zone (DIZ) (Bacillus subtilis)	diameter of the inhibition zone (DIZ) (Penicillium sp.)	diameter of the inhibition zone (DIZ) (Aspergillus niger)	diameter of the inhibition zone (DIZ) (Candida albicans)	diameter of the inhibition zone (DIZ) (Staphylococcus aureus)	diameter of the inhibition zone (DIZ) (Salmonella typhimurium)	diameter of the inhibition zone (DIZ) (Helminthosporium)	diameter of the inhibition zone (DIZ) (Trichoderma viride)
37.5 µg/mL (≈ 90.2 µM)	37.5 µg/mL (≈ 90.2 µM)	37.5 µg/mL (≈ 90.2 µM)	37.5 µg/mL (≈ 90.2 µM)	37.5 µg/mL (≈ 90.2 µM)	37.5 µg/mL (≈ 90.2 µM)	37.5 µg/mL (≈ 90.2 µM)	75 µg/mL (≈ 180 µM)	37.5 µg/mL (≈ 90.2 µM)	CCCCC/C=C\CC[C@H](O)CCCCCCCc1nc2cc([N+](=O)[O-])ccc2[nH]1	18 mm	22 mm	19 mm	14 mm	19 mm	19 mm	13 mm	14 mm	9 mm
75 µg/mL (≈ 185 µM)	75 µg/mL (≈ 185 µM)	37.5 µg/mL (≈ 92.6 µM)	37.5 µg/mL (≈ 92.6 µM)	37.5 µg/mL (≈ 92.6 µM)	37.5 µg/mL (≈ 92.6 µM)	37.5 µg/mL (≈ 92.6 µM)	75 µg/mL (≈ 185 µM)	37.5 µg/mL (≈ 92.6 µM)	CCCCCC[C@@H](O)C/C=C\CCCCCCCc1nc2cc(Cl)ccc2[nH]1	18 mm	19 mm	19 mm	14 mm	18 mm	21 mm	17 mm	14 mm	9 mm
37.5 µg/mL (≈ 90.2 µM)	37.5 µg/mL (≈ 90.2 µM)	37.5 µg/mL (≈ 90.2 µM)	37.5 µg/mL (≈ 90.2 µM)	37.5 µg/mL (≈ 90.2 µM)	37.5 µg/mL (≈ 90.2 µM)	37.5 µg/mL (≈ 90.2 µM)	75 µg/mL (≈ 180 µM)	37.5 µg/mL (≈ 90.2 µM)	CCCCCC[C@@H](O)C/C=C\CCCCCCCc1nc2cc([N+](=O)[O-])ccc2[nH]1	16 mm	21 mm	19 mm	16 mm	19 mm	19 mm	12 mm	15 mm	9 mm
75 µg/mL (≈ 249 µM)	37.5 µg/mL (≈ 124 µM)	37.5 µg/mL (≈ 124 µM)	37.5 µg/mL (≈ 124 µM)	37.5 µg/mL (≈ 124 µM)	150 µg/mL (≈ 498 µM)	37.5 µg/mL (≈ 124 µM)	75 µg/mL (≈ 249 µM)	37.5 µg/mL (≈ 124 µM)	C=CCCCCCCCCc1nc2cc([N+](=O)[O-])ccc2[nH]1	20 mm	19 mm	18 mm	15 mm	18 mm	22 mm	12 mm	10 mm	8 mm
37.5 µg/mL (≈ 144 µM)	75 µg/mL (≈ 288 µM)	75 µg/mL (≈ 288 µM)	37.5 µg/mL (≈ 144 µM)	75 µg/mL (≈ 288 µM)	75 µg/mL (≈ 288 µM)	75 µg/mL (≈ 288 µM)	150 µg/mL (≈ 576 µM)	37.5 µg/mL (≈ 144 µM)	C=CCCCCCCCCc1nc2c([nH]1)CCCC2	17 mm	18 mm	18 mm	12 mm	18 mm	18 mm	11 mm	11 mm	7 mm
75 µg/mL (≈ 193 µM)	75 µg/mL (≈ 193 µM)	37.5 µg/mL (≈ 96.4 µM)	37.5 µg/mL (≈ 96.4 µM)	37.5 µg/mL (≈ 96.4 µM)	37.5 µg/mL (≈ 96.4 µM)	37.5 µg/mL (≈ 96.4 µM)	75 µg/mL (≈ 193 µM)	37.5 µg/mL (≈ 96.4 µM)	CCCCCCCC/C=C/CCCCCCCc1nc2cc(Cl)ccc2[nH]1	18 mm	18 mm	19 mm	15 mm	18 mm	20 mm	15 mm	16 mm	9 mm
